Data: ChEMBL document CHEMBL1817613, “Antitumor actinopyranones produced by Streptomyces albus POR-04-15-053 isolated from a marine sediment” (J Nat Prod, 2011)
Counter-ions that a name gives are not always drawn. Activity calls are given as the source filed them. The calls are words filed in the database; no cut-off is given here.

Experiments:
MDA-MB-231 = test: Antitumor activity against human MDA-MB-231 cells after 72 hrs by SRB assay; assay type: functional; conditions: MDA-MB-231, 72 h
Procedure, shortened: (§1)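 Cells kept in RPMI with 10% fetal calf serum, 2 mM L-glutamine, penicillin/streptomycin, 37 °C, 5% CO2. Triplicate cultures exposed 72 h to 10 concentrations from 10 to 0.0026 μg/mL. Fixed in 1% glutaraldehyde, stained with 0.4% SRB for 30 min, dye extracted in 10 mM Trizma base, absorbance at 490 nm. Doxorubicin positive control. GI50, TGI and LC50 interpolated from nonlinear-regression dose-response curves (mean ± SD).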

HT-29 = test: Antitumor activity against human HT-29 cells after 72 hrs by SRB assay; assay type: functional; conditions: HT-29, 72 h; procedure, shortened: as §1
A549 = test: Antitumor activity against human A549 cells after 72 hrs by SRB assay; assay type: functional; conditions: A549, 72 h; for CC50: read-out: LC50 (the source's name); procedure, shortened: as §1
[1] = target: T1, Epidermal growth factor receptor (Homo sapiens, UniProt P00533); test: Inhibition of EGFR autophosphorylation in human HeLa cells preincubated for 30 mins prior to EGF stimulation by Western blotting; assay type: cell-based
T1 sequence (P00533 whole entry): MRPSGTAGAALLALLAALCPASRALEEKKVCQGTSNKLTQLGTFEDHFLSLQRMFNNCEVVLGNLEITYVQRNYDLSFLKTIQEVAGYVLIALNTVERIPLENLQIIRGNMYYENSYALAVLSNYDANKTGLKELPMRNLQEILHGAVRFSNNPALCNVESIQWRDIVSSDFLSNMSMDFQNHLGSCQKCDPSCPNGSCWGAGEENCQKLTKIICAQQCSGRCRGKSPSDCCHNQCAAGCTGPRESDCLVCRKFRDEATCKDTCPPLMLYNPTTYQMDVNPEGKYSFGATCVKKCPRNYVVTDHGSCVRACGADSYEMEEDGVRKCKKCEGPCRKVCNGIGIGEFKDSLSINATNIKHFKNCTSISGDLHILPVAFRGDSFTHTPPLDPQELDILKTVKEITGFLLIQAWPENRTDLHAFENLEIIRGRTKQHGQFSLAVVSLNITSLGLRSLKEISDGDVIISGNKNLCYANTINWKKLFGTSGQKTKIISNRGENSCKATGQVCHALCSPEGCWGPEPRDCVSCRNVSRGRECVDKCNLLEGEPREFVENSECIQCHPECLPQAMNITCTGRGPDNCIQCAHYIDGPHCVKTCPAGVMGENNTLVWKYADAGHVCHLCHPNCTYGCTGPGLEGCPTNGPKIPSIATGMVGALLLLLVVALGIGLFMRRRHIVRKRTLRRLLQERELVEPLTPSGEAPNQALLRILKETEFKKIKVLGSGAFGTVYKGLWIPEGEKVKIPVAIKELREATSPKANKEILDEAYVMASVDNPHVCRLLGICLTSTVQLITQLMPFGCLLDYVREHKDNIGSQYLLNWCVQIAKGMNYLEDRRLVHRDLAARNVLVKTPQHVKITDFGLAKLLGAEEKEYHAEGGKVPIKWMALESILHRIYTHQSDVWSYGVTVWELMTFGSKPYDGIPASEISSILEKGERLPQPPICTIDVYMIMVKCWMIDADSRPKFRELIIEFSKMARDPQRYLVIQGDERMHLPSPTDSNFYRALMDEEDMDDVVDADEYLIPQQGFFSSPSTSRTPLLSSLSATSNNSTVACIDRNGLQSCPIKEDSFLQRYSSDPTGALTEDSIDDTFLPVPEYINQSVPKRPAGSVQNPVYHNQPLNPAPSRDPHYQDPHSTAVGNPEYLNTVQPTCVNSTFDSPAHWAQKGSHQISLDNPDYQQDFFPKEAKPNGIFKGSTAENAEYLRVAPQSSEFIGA
Procedure, shortened: (§2)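 Cells preincubated 30 min with vehicle, AG1478 or compound, then treated with EGF for 10 min. Lysed on ice 15 min in Tris-HCl pH 7.5/NaCl/NP-40/EDTA buffer with protease inhibitors, cleared at 14000g for 30 min at 4 °C. Equal extract amounts run on SDS-PAGE and blotted to PVDF. Probed for phospho-EGFR, phospho-ERK and phospho-JNK, then reprobed for total ERK and JNK.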

[2] = target: T1, Epidermal growth factor receptor; test: Inhibition of EGFR-induced ERK phosphorylation in human HeLa cells preincubated for 30 mins prior to EGF stimulation by Western blotting; assay type: cell-based; procedure, shortened: as §2
[3] = target: T1, Epidermal growth factor receptor; test: Inhibition of EGFR-induced JNK1 phosphorylation in human HeLa cells preincubated for 30 mins prior to EGF stimulation by Western blotting; assay type: cell-based; procedure, shortened: as §2
HeLa [4] = test: Effect on total ERK2 level in human HeLa cells preincubated for 30 mins prior to EGF stimulation by Western blotting; assay type: functional, cell-based; procedure, shortened: as §2
HeLa [5] = test: Effect on total JNK1 level in human HeLa cells preincubated for 30 mins prior to EGF stimulation by Western blotting; assay type: functional, cell-based; procedure, shortened: as §2
[6] = target: T1, Epidermal growth factor receptor; test: Inhibition of EGFR-induced AP1 activation in human HeLa cells preincubated for 1 hr prior to EGF stimulation by luciferase reporter gene assay; assay type: cell-based
[7] = target: beta-catenin (Homo sapiens); test: Inhibition of beta-catenin activation in human SW480 cells by luciferase reporter gene assay
[8] = target: HIF-1alpha (Homo sapiens); test: Inhibition of HIF1alpha activation in human HeLa cells stimulated with deferoxamine by luciferase reporter gene assay
[9] = target: T1, Epidermal growth factor receptor; test: Inhibition of EGFR-induced ERK phosphorylation in human HeLa cells preincubated for 4 hrs prior to EGF stimulation by Western blotting; assay type: cell-based
Procedure, shortened: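 Cells preincubated 4 h with vehicle, AG1478 or compound before a 10 min EGF treatment. Lysates cleared at 14000g for 30 min at 4 °C, resolved by SDS-PAGE and blotted to PVDF. Probed for phospho-ERK and reprobed for total ERK.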

For `C/C=C(\C)C(O)C(C)/C=C(C)/C=C/CC(C)/C=C/c1oc(OC)c(CC)c(=O)c1C` (configuration not stated), the GI50 (MDA-MB-231) was > 22000 nM, the LC50 (concentration killing 50% of cells) (MDA-MB-231) was > 22000 nM and the TGI (MDA-MB-231) was > 22000 nM. For the same compound, the GI50 (HT-29) was 21500 nM, the LC50 (HT-29) was > 22000 nM and the TGI (HT-29) was > 22000 nM. For the same compound, the GI50 (A549) was 18600 nM, the TGI (A549) was > 22000 nM and the CC50 (A549) was > 22000 nM. The inhibition [1] was “inactive”, the inhibition [2] was “inactive” and the inhibition [3] was “Active”. The Activity (HeLa [4]) was “inactive” and the Activity (HeLa [5]) was “inactive”.

`COc1cc2ncnc(Nc3cccc(Cl)c3)c2cc1OC` was tested, and the inhibition [1] was “Active”.

In the case of `C/C=C(\C)C(O[C@@H]1O[C@H](CO)[C@@H](O)[C@H](O)[C@H]1O)C(C)/C=C(C)/C=C/CC(C)/C=C/c1oc(OC)c(CC)c(=O)c1C` (some centres not stated), the GI50 (MDA-MB-231) is reported as 240 nM, the LC50 (concentration killing 50% of cells) (MDA-MB-231) is reported as 820 nM and the TGI (MDA-MB-231) is reported as 430 nM. For the same compound, the GI50 (HT-29) was 380 nM, the LC50 (HT-29) was 4680 nM and the TGI (HT-29) was 1230 nM. The GI50 (A549) was 280 nM, the TGI (A549) was 520 nM and the CC50 (A549) was 1080 nM.

Compound `C/C=C(\C)C(O[C@@H]1O[C@H](CO)[C@@H](O)[C@H](O)[C@H]1O)C(C)/C=C(C)/C=C/CC(C)/C=C/c1oc(OC)c(C)c(=O)c1C` (some centres not stated) has a GI50 (MDA-MB-231) of 500 nM, an LC50 (concentration killing 50% of cells) (MDA-MB-231) of 1010 nM and a TGI (MDA-MB-231) of 690 nM. It also gave an LC50 (HT-29) of 240 nM, a GI50 (A549) of 530 nM and a TGI (A549) of 760 nM. For the same compound, the CC50 (A549) was 1160 nM, the IC50 [6] was 160 nM and the inhibition [1] was “inactive”. For the same compound, the inhibition [2] was “inactive”, the Activity (HeLa [4]) was “inactive” and the Activity (HeLa [5]) was “inactive”. For the same compound, the IC50 [7] was 170 nM and the IC50 [8] was 60 nM.

For `COc1cccc2c1C(=O)c1c(O)c3c(c(O)c1C2=O)C[C@@](O)(C(=O)CO)C[C@@H]3O[C@H]1C[C@H](N)[C@H](O)[C@H](C)O1` [DOXORUBICIN HYDROCHLORIDE], the GI50 (MDA-MB-231) was 90 nM, the TGI (MDA-MB-231) was 180 nM and the GI50 (HT-29) was 150 nM. The TGI (HT-29) was 180 nM, the GI50 (A549) was 60 nM and the TGI (A549) was 200 nM. The CC50 (A549) was 590 nM.

For `C/C=C(\C)[C@H](O)[C@H](C)/C=C(C)/C=C/CC(C)/C=C/c1oc(OC)c(C)c(=O)c1C` (some centres not stated), the GI50 (MDA-MB-231) was 10500 nM, the LC50 (concentration killing 50% of cells) (MDA-MB-231) was > 22000 nM and the TGI (MDA-MB-231) was > 22000 nM. It also gave a GI50 (HT-29) of 10800 nM, an LC50 (HT-29) of 11500 nM and a TGI (HT-29) of 10800 nM. The GI50 (A549) was 5000 nM, the TGI (A549) was 13500 nM and the CC50 (A549) was > 22000 nM. The IC50 [6] was < 7 nM, the inhibition [1] was “inactive” and the inhibition [2] was “Active”. The inhibition [9] was “Active”, the Activity (HeLa [4]) was “inactive” and the Activity (HeLa [5]) was “inactive”. It also gave an IC50 [7] of 660 nM and an IC50 [8] of 470 nM.
